PAX8 reporter: PAX8 transcriptional activity inhibition. RMG-I TPO-luciferase reporter, SteadyGlo, 24 h. inhibition, % at 12.6 µM. 360,000 tested, 1.2% active;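 active = mean replicate inhibition at least 60% with every replicate also reaching 60%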;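 note: luciferase light reporting Pax8 driven TPO promoter activity; plate controls were median of neutral control wells for no effect and mitoxantrone controls for full effect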
INS-1E GSIS act: GLuc luminescence reporter in INS-1E cells, primary screen for activators of glucose-dependent secretion of insulin; INS-1E GLuc reporter insulin secretion, 2-3 h; activation, % at 16.6 µM; 370,000 tested, 0.61% active;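 active = lowest replicate activation of at least 40%, so every replicate reaches that level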;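 note: 0% = median of neutral control wells and 100% = median of IBMX positive control wells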
CDK5 p35 inh: blocks human CDK5/p35 kinase activity; Recombinant CDK5/p35, ADP-Glo luminescence, 60 min; AID 488839; inhibition, % at 10 µM; Q00535+Q15078; 330,000 tested, 0.01% active;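 active = highest replicate inhibition of at least 50% and at least 75% of replicates reaching 50%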;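 note: plate controls were DMSO neutral control for no effect and GW8510 at 10 µM for full effect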
Target sequence (Q00535 whole entry, looked up): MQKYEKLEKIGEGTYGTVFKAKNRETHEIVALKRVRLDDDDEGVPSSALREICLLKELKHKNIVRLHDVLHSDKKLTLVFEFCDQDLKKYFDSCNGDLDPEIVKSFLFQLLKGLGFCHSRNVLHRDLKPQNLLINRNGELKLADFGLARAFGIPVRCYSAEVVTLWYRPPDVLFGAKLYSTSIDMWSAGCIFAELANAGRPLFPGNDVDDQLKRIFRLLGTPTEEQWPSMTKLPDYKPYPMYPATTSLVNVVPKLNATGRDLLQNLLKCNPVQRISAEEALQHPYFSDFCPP
Target sequence (Q15078 whole entry, looked up): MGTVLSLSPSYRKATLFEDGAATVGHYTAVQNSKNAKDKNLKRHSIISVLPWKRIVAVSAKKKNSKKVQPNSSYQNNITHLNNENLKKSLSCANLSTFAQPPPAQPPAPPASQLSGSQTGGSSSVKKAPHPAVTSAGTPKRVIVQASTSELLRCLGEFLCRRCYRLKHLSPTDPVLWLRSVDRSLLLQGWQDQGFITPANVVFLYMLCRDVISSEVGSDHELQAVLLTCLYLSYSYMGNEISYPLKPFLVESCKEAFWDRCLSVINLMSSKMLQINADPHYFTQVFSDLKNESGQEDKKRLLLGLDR
Cneo AK release: Cryptococcus neoformans lysis via adenylate kinase release. 360,000 tested, 0.2% active. lysis activity, % at 15 µM. C. neoformans lysis, adenylate kinase release luminescence, 4 h; normalised: neutral wells 0, clomiphene wells 100;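 active = mean lysis activity across replicates of at least 80%, whatever share of replicates individually reach that level; inactive = mean lysis activity below 80%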
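Test system: log-phase Cryptococcus neoformans yeast cells. Input: 5 × 10^6 yeast cells/mL. Medium: fresh YPD growth medium. Doses: single dose. Incubation: static 4 h at 37 °C with compound, 1 h detection. Measured by: luminescent adenylate kinase detection reagent. Read-out: signal increase indicating cell lysis. Benchmarks: Clomiphene.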
Env fusion inh: inhibitors of HIV Env-mediated cell fusion; 360,000 tested, 1.1% active; AID 651610; inhibition, % at 12.3 µM; HeLa-JRFL Env/CEM21 cell fusion, luciferase;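 active = mean replicate inhibition score of at least 50 and every replicate individually at or above 50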;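 note: 0% = plate neutral controls and 100% = maraviroc near 300 nM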
dFosB act-1: mouse delta FosB homodimer activation; P13346; purified delta FosB, TAMRA-CDK5 oligo fluorescence polarization; percent of positive-control signal above neutral wells; activation, % at 25 µM; 340,000 tested, 0.99% active; AID 493131;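 active = mean activation above about 17%, with every replicate also reaching it, limit read from the data, passing the limit was not always enough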
dFosB act-2: activators of mouse delta FosB homodimer DNA binding | shares compounds with dFosB act-1 | purified delta FosB, TAMRA-CDK5 oligo fluorescence polarization; normalised: neutral wells 0, positive control 100 | activation, % at 24.9 µM | 2,400 tested, under 10 active | AID 588690;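 active = highest replicate activation at or above 34% and every replicate reaching that threshold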;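 note: higher polarization means more probe DNA bound by delta FosB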
* = called active by the depositor; u = inconclusive; x = not tested or not shown; ! = a repeat was not active; [ ] = remark or other dose. Only some compounds are listed: those with a hit (about 2.9% of all), similar ones and a draw of the others.

SMILES | PAX8 reporter | INS-1E GSIS act | CDK5 p35 inh | Cneo AK release | Env fusion inh | dFosB act-1 | dFosB act-2
O=C(Nc1ccc([N+](=O)[O-])cc1)Nc1nc(-c2ccc(Cl)s2)cs1 | 106* | x | -3 | x | u | 29* | 7
O=C(CSc1nnc(-c2ccco2)o1)Nc1cccc([N+](=O)[O-])c1 | -18 | 22 | 1 | 1 | -24 | 41* | -12
C[C@@H]1CN([C@H](C)CO)C(=O)c2cc(NC(=O)Cc3ccccc3)ccc2O[C@@H]1CN(C)Cc1ccc(C(=O)O)cc1 | -31 | 13 | x | 2 | 7[16.7 µM] | x | x
Cc1ccc(NC(=O)c2ccc3nc(N4CCOCC4)sc3c2)c(Cl)c1 | -56 | -8 | -2 | -1 | -8 | 141* | 0
CCC(=O)N[C@@H]1C=C[C@@H](CC(=O)NCC2CCCCC2)O[C@H]1CO | -27 | 13 | x | -1 | -11[16.7 µM] | x | x
Cc1ccc(Nc2nc(N)c3ccccc3n2)cc1C | -12 | -22 | 5 | -25 | -161 | 42* | 1
Oc1ccc(C[C@H]2CN([C@@H](Cc3ccccc3)CN3CCCC3CN3C(=S)NC[C@@H]3Cc3ccccc3)C(=S)N2CCc2ccccc2)cc1 (stereo not given in full) | 17 | x | x | x | -63 | x | x
COc1ccc(-c2nc(CS(=O)(=O)CC(=O)Nc3ccc(Cl)cc3)c(C)o2)cc1 | -31 | -1 | -2 | 1 | 14 | 45* | 2
Cc1ccc2c(C)nc(N/C(N)=N/S(=O)(=O)c3ccccc3)nc2c1 | 0 | 35 | -3 | -1 | -67 | 25* | -5
CCNC(=O)C[C@H]1C=C[C@@H](NC(=O)NC2CCCCC2)[C@@H](CO)O1 | -4 | 4 | x | 0 | -4[16.7 µM] | x | x
O=C(N/N=C/c1ccccc1)c1cccc2ccccc12 | 13 | 1 | 1 | x | -7 | 0 | x
CC(C)NC(=O)Nc1ccc2c(c1)C(=O)N([C@@H](C)CO)C[C@H](C)[C@H](CN(C)S(=O)(=O)c1cccs1)OCCCC[C@@H](C)O2 | 18 | 9 | x | 0 | -16[16.7 µM] | x | x
CCOc1ccccc1C(=O)NCC(=O)OCC(=O)c1ccc2c(c1)OCCO2 | x | x | 1 | -2 | x | 18* | 3
CCC(=O)Nc1ccc(Cl)c(NC(=S)NC(=O)COc2ccccc2)c1 | 5 | -5 | -1 | x | 0 | 35* | u
Cc1ccc2nc3c(cc2c1)c(NC(=O)c1ccco1)nn3CC(C)C | -12 | x | 0 | x | 0 | -4 | x
COc1ccc(S(=O)(=O)Nc2ccc3c(c2)C(=O)N([C@H](C)CO)C[C@H](C)[C@@H](CN(C)C(=O)Nc2ccccc2)O3)cc1 | 10 | 21 | 0 | 0 | 13 | -8 | x
Cc1cc(C)cc(NC(=O)Cn2nnc(C(=O)NCc3ccco3)c2N)c1 | 13 | 15 | 1 | -12 | 3 | 32* | 7
CC(C)(C)c1ccc(C(=O)Cn2nc(C(=O)O)c3ccccc3c2=O)cc1 | -7 | -17 | -8 | x | 7 | 29* | 6
O=C(Nc1ccc2oc(-c3cccnc3)nc2c1)c1ccc2c(c1)OCCO2 | -7 | 43* | -1 | x | -13 | 33* | 2
COCC(=O)N1C[C@H](C)[C@H](OC)CN(C)C(=O)c2ccc(NS(C)(=O)=O)cc2OC[C@@H]1C | 13 | -4 | x | -2 | -5[16.7 µM] | x | x
Cc1ccc(S(=O)(=O)Nc2ccc3c(c2)C(=O)N([C@@H](C)CO)C[C@@H](C)[C@H](CN(C)C(=O)NC2CCCCC2)OCCCC[C@@H](C)O3)cc1 | 6 | -17 | x | 0 | -60[16.7 µM] | x | x
Cc1nn(CC(=O)Nc2ccc(Cl)cc2)c(=O)c2cc(-c3ccccc3)nn12 | -12 | 7 | 0 | -15 | -11 | 30* | -2
COc1cccc(Nc2nc(N)nc(-c3oc4ccccc4c3C)n2)c1 | x | -15 | -4 | -14 | 23 | 60* | 0
CC1CCN(S(=O)(=O)c2ccc(C(=O)Nc3sccc3C(N)=O)cc2)CC1 | 17 | -10 | -2 | 3 | -1 | 53* | 3
NC(=O)CN1CCN(CCN2C(=O)c3cccc4cccc(c34)C2=O)CC1 | -24 | 1 | -1 | -2 | -8 | 24* | -9
Cc1ccc(S(=O)(=O)NCC[C@H]2CC[C@@H](NC(=O)CCN3CCCCC3)[C@@H](CO)O2)cc1 | 4 | 1 | x | 0 | 7[16.7 µM] | x | x
